Data: ChEMBL document CHEMBL1123345, “2-Alkyl-substituted 1,1-bis(4-acetoxyphenyl)-2-phenylethenes. Estrogen receptor affinity, estrogenic and antiestrogenic properties, and mammary tumor inhibiting activity” (1986)

Experiments:
[1] = molecular target: T1, Estrogen receptor (Mus musculus) (UniProt O08537+P19785); assay: Anti-estrogenic effect in uterotrophic assay in immature mice at 5 ug dose; type: functional
Method in brief: (§1)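 Immature female NMRI mice (10–12 g, 20 days old, 10 per group) given test compound sc daily for 3 days in olive oil (0.1 mL/mouse), dose per animal per day, with estrone stimulating uterine growth. Uteri removed 24 h after last injection, Bouin-fixed, dried and weighed. Read-out is % inhibition of estrone-stimulated uterine growth.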

[2] = molecular target: T1, Estrogen receptor (Mus musculus); assay: Anti-estrogenic effect in uterotrophic assay in immature mice at 1.0 ug dose; type: functional; method in brief: as §1
Mus musculus = assay: In vivo inhibition of hormone-dependent MXT mammary tumor in mice; type: functional
Method in brief: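 BDF1 mice bearing transplanted hormone-dependent MXT mammary tumor (line 3.2). From day 1 after transplantation, compounds given sc 3 times weekly in olive oil (0.1 mL/mouse) for 6 weeks, at doses equimolar to 3 × 8 mg/kg per week. Tumors excised, washed in 0.9% NaCl, blotted, weighed. T/C % = treated/solvent-control tumor weight × 100, mean of 10 animals. Mann–Whitney–Wilcoxon U test, α ≤ 0.05.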

[3] = molecular target: T1, Estrogen receptor (Mus musculus); assay: Estrogenic effect in uterotrophic assay in immature mice at 1 ug dose; type: functional
Method in brief: (§2)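 Immature female NMRI mice (10–12 g, 20 days old, 10 per group) injected sc daily for 3 days with compound in olive oil (0.1 mL/mouse), dose per animal per day. Uteri removed 24 h after last dose, Bouin-fixed, dried, weighed. Effect = uterus dry weight (mg)/body weight (g) × 100. Activity = (E_T − E_V)/(E_S − E_V) × 100, with estrone 0.4 μg standard as 100%.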

[4] = molecular target: T1, Estrogen receptor (Mus musculus); assay: Estrogenic effect in uterotrophic assay in immature mice at 25 ug dose; type: functional; method in brief: as §2
[5] = molecular target: T1, Estrogen receptor (Mus musculus); assay: Estrogenic effect in uterotrophic assay in immature mice at 5 ug dose; type: functional; method in brief: as §2
[6] = molecular target: T1, Estrogen receptor (Mus musculus); assay: In vivo inhibition of uterine growth in hormone-dependent MXT mammary tumor bearing mice; type: functional, organism-based
Method in brief: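 MXT tumor-bearing BDF1 mice dosed sc 3 times weekly for 6 weeks in olive oil at doses equimolar to 3 × 8 mg/kg per week. Uterotrophic effect measured at end of therapy. T/C % = treated/solvent-control uterotrophic effect × 100, mean of 10 animals. U test (Wilcoxon, Mann, Whitney), α ≤ 0.05.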

[7] = molecular target: T1, Estrogen receptor (Mus musculus); assay: Anti-estrogenic effect in uterotrophic assay in immature mice at 25 ug dose; type: functional; method in brief: as §1
[8] = molecular target: T1, Estrogen receptor (Mus musculus); assay: Estrogenic effect in uterotrophic assay in immature mice at 100 ug dose; type: functional; method in brief: as §2

T1 sequence (O08537 whole entry, looked up): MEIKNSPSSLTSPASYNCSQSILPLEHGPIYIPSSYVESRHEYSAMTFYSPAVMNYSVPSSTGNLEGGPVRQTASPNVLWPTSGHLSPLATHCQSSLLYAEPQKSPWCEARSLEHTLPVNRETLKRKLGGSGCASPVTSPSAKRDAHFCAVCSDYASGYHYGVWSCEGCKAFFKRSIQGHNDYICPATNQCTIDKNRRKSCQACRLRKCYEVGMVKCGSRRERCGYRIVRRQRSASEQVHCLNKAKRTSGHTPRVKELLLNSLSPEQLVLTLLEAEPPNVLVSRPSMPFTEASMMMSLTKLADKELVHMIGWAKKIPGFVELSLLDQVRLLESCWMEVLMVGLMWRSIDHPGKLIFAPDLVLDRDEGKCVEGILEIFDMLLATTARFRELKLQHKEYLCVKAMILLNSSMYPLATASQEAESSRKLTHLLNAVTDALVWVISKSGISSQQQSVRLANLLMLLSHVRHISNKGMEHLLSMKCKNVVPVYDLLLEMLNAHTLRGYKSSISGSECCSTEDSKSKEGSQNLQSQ
T1 sequence (P19785 whole entry, looked up): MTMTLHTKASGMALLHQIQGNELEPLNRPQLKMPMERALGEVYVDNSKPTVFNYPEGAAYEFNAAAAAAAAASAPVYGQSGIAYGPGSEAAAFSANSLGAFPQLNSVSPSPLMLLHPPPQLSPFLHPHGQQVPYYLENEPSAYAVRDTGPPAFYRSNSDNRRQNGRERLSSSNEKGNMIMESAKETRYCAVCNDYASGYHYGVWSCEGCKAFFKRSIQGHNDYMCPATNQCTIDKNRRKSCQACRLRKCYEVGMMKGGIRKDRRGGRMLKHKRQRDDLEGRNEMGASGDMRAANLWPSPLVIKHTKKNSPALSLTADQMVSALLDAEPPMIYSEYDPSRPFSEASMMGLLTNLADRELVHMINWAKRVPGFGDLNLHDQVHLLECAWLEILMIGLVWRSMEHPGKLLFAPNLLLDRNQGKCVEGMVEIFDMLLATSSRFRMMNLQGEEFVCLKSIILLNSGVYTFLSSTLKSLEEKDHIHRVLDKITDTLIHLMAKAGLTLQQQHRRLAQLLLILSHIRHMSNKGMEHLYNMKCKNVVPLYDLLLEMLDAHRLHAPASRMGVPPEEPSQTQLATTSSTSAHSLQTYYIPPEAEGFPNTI

inhibition [1] | inhibition [2] | Activity [3] | Activity [4] | Activity [5] | T/C [6] | inhibition [7] | Activity [8] | Compound | T/C (Mus musculus)
5% | 23% | 2 | 33 | 2 | 77.9% | 0% | 60 | CCC1(c2ccccc2)OC1(c1ccc(OC(C)=O)cc1)c1ccc(OC(C)=O)cc1 (stereo not drawn) | 78.9%
0% | 27% | 17 | 79 | 42 | 73.7% | – | 83 | CCC(c1ccccc1)C(c1ccc(OC(C)=O)cc1)c1ccc(OC(C)=O)cc1 (stereo not drawn) | 69.1%
0% | 0% | 60 | 100 | 87 | 128% | – | 117 | CC(=O)Oc1ccc(C(=C(c2ccccc2)C(C)C)c2ccc(OC(C)=O)cc2)cc1 | 0.2%
0% | 26% | 11 | 99 | 13 | 54.8% | – | 116 | CC(=O)Oc1ccc(C(=Cc2ccccc2)c2ccc(OC(C)=O)cc2)cc1 | 64.3%
– | – | 125 | 83 | 108 | 120% | – | 78 | CC(=O)Oc1ccc(C(=C(C)c2ccccc2)c2ccc(OC(C)=O)cc2)cc1 | 0.3%
0% | 19% | 31 | 90 | 42 | 93.3% | – | 114 | CCCC(=C(c1ccc(OC(C)=O)cc1)c1ccc(OC(C)=O)cc1)c1ccccc1 | 61.1%
– | 0% | 62 | 108 | 140 | 128% | – | 86 | CC(=O)Oc1ccc(C(=C(CC(F)(F)F)c2ccccc2)c2ccc(OC(C)=O)cc2)cc1 | 43.1%
– | – | – | – | – | – | – | – | CC/C(=C(\c1ccccc1)c1ccc(OCCN(C)C)cc1)c1ccccc1 [TAMOXIFEN] | 9.8%
0% | 0% | 37 | 98 | 72 | 124% | – | 107 | CCC(=C(c1ccc(OC(C)=O)cc1)c1ccc(OC(C)=O)cc1)c1ccccc1 | 0.4%
